Assay results taken from ChEMBL document CHEMBL1142894, “Preparation of 5-aryl-3-alkylthio-l,2,4-triazoles and corresponding sulfones with antiinflammatory-analgesic activity” (Bioorg Med Chem, 2007).
Active and inactive are the calls of the source. No cut-off for these calls is given here.

Columns and labels:
Mus musculus [1] = assay: Inhibition of carrageenan-induced paw edema in Swiss albino mouse at 50 mg/kg, po after 360 mins relative to control; format: functional; settings: 6 h
In short: (§1)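 Mice, n = 6 per group. Test agent given orally as a suspension in 0.5% sodium CMC in distilled water; controls received vehicle only. Afterwards, 0.5 mg/25 ll carrageenan in saline (154 mM NaCl) injected subplantar into the right hind paw, saline into the left. Right-minus-left footpad thickness measured by dial gauge caliper every 90 min for 6 h. Inhibition is relative to vehicle-control group means.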

Mus musculus [2] = assay: Inhibition of p-benzoquinone-induced writhing in Swiss albino mouse at 50 mg/kg, po relative to control; format: functional
In short: (§2)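 Mice, n = 6 per group, dosed orally with a suspension in 0.5% sodium CMC. 60 min later, 0.1 ml/10 g of 2.5% […] p-benzoquinone in distilled water given ip. Abdominal writhes counted per animal for 15 min, starting 5 min after injection. Expressed as % change in mean writhing count versus vehicle controls.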

Mus musculus [3] = assay: Inhibition of carrageenan-induced paw edema in Swiss albino mouse at 100 mg/kg, po after 360 mins relative to control; format: functional; settings: 6 h
In short: (§3)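 Oral dosing in 0.5% CMC; vehicle to controls. Then carrageenan (0.5 mg/25 ll, freshly suspended in 154 mM saline) injected into the right hind paw subplantar tissue; saline into the left paw. Right-left footpad thickness difference measured by dial gauge calliper every 90 min over 6 h. Inhibition % is relative to vehicle control. n = 6; mean ± SEM.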

Mus musculus [4] = assay: Inhibition of carrageenan-induced paw edema in Swiss albino mouse at 50 mg/kg, po after 270 mins relative to control; format: functional; settings: 4.5 h; in short: as §1
Mus musculus [5] = assay: Inhibition of carrageenan-induced paw edema in Swiss albino mouse at 100 mg/kg, po after 180 mins relative to control; format: functional; settings: 3 h; in short: as §3
Mus musculus [6] = assay: Inhibition of carrageenan-induced paw edema in Swiss albino mouse at 50 mg/kg, po after 180 mins relative to control; format: functional; settings: 3 h; in short: as §3
Mus musculus [7] = assay: Analgesic activity against p-benzoquinone-induced abdominal constriction in Swiss albino mouse assessed as number of writhings at 100 mg/kg, po; format: functional, Abdomen
In short: (§4)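 Test samples given orally in 0.5% CMC; vehicle to controls. 60 min later, 2.5% (v/v) p-benzoquinone in distilled water, 0.1 ml/10 g, given i.p. Mice housed singly; writhes counted for 15 min starting 5 min after injection. Activity is % change from vehicle controls. n = 6; mean ± SEM.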

Mus musculus [8] = assay: Antiinflammatory activity against carrageenan-induced paw edema in Swiss albino mouse assessed as swelling thickness at 100 mg/kg, po after 270 mins; format: functional; in short: as §3
Mus musculus [9] = assay: Antiinflammatory activity against carrageenan-induced paw edema in Swiss albino mouse assessed as swelling thickness at 50 mg/kg, po after 270 mins; format: functional; in short: as §3
Mus musculus [10] = assay: Acute toxicity in Swiss albino mouse assessed as lethal effect at 50 mg/kg/day, po after 72 hrs; format: organism-based; design: route oral; settings: in vivo
In short: (§5)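 Oral single dose suspended in 0.5% carboxymethylcellulose, given after a 24 h fast; food and water returned 1 h after dosing. Vehicle-only controls. Mice observed at 1 h, then once daily for 72 h, for toxic signs and mortality.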

Mus musculus [11] = assay: Analgesic activity against p-benzoquinone-induced abdominal constriction in Swiss albino mouse assessed as number of writhings at 200 mg/kg, po; format: functional, Abdomen; in short: as §4
Mus musculus [12] = assay: Antiinflammatory activity against carrageenan-induced paw edema in Swiss albino mouse assessed as swelling thickness at 50 mg/kg, po after 180 mins; format: functional; in short: as §3
Mus musculus [13] = assay: Antiinflammatory activity against carrageenan-induced paw edema in Swiss albino mouse assessed as swelling thickness at 200 mg/kg, po after 90 mins; format: functional; in short: as §3
Mus musculus [14] = assay: Inhibition of carrageenan-induced paw edema in Swiss albino mouse at 50 mg/kg, po after 90 mins relative to control; format: functional; settings: 1.5 h; in short: as §1
Mus musculus [15] = assay: Antiinflammatory activity against carrageenan-induced paw edema in Swiss albino mouse assessed as swelling thickness at 100 mg/kg, po after 360 mins; format: functional; in short: as §3
Mus musculus [16] = assay: Antiinflammatory activity against carrageenan-induced paw edema in Swiss albino mouse assessed as swelling thickness at 50 mg/kg, po after 90 mins; format: functional; in short: as §3
Mus musculus [17] = assay: Inhibition of carrageenan-induced paw edema in Swiss albino mouse at 25 mg/kg, po after 180 mins relative to control; format: functional; settings: 3 h; in short: as §3
Mus musculus [18] = assay: Acute toxicity in Swiss albino mouse assessed as lethal effect at 200 mg/kg/day, po after 72 hrs; format: organism-based; design: route oral; settings: in vivo; in short: as §5
Mus musculus [19] = assay: Analgesic activity against p-benzoquinone-induced abdominal constriction in Swiss albino mouse assessed as number of writhings at 50 mg/kg, po; format: functional, Abdomen; in short: as §4
Mus musculus [20] = assay: Antiinflammatory activity against carrageenan-induced paw edema in Swiss albino mouse assessed as swelling thickness at 25 mg/kg, po after 270 mins; format: functional; in short: as §3
Mus musculus [21] = assay: Antiinflammatory activity against carrageenan-induced paw edema in Swiss albino mouse assessed as swelling thickness at 25 mg/kg, po after 90 mins; format: functional; in short: as §3
Mus musculus [22] = assay: Analgesic activity against p-benzoquinone-induced abdominal constriction in Swiss albino mouse assessed as number of writhings at 25 mg/kg, po; format: functional, Abdomen; in short: as §4
Mus musculus [23] = assay: Inhibition of p-benzoquinone-induced writhing in Swiss albino mouse at 25 mg/kg, po relative to control; format: functional; in short: as §2
Mus musculus [24] = assay: Inhibition of carrageenan-induced paw edema in Swiss albino mouse at 25 mg/kg, po after 270 mins relative to control; format: functional; settings: 4.5 h; in short: as §3
Mus musculus [25] = assay: Inhibition of carrageenan-induced paw edema in Swiss albino mouse at 100 mg/kg, po after 90 mins relative to control; format: functional; settings: 1.5 h; in short: as §3
Mus musculus [26] = assay: Antiinflammatory activity against carrageenan-induced paw edema in Swiss albino mouse assessed as swelling thickness at 200 mg/kg, po after 270 mins; format: functional; in short: as §3
Mus musculus [27] = assay: Inhibition of carrageenan-induced paw edema in Swiss albino mouse at 100 mg/kg, po after 270 mins relative to control; format: functional; settings: 4.5 h; in short: as §3
Mus musculus [28] = assay: Acute toxicity in Swiss albino mouse assessed as lethal effect at 25 mg/kg/day, po after 72 hrs; format: organism-based; design: route oral; settings: in vivo; in short: as §5
Mus musculus [29] = assay: Antiinflammatory activity against carrageenan-induced paw edema in Swiss albino mouse assessed as swelling thickness at 25 mg/kg, po after 180 mins; format: functional; in short: as §3
Mus musculus [30] = assay: Antiinflammatory activity against carrageenan-induced paw edema in Swiss albino mouse assessed as swelling thickness at 200 mg/kg, po after 360 mins; format: functional; in short: as §3
Mus musculus [31] = assay: Inhibition of carrageenan-induced paw edema in Swiss albino mouse at 200 mg/kg, po after 90 mins relative to control; format: functional; settings: 1.5 h; in short: as §3
Mus musculus [32] = assay: Inhibition of p-benzoquinone-induced writhing in Swiss albino mouse at 200 mg/kg, po relative to control; format: functional; in short: as §2
Mus musculus [33] = assay: Antiinflammatory activity against carrageenan-induced paw edema in Swiss albino mouse assessed as swelling thickness at 100 mg/kg, po after 180 mins; format: functional; in short: as §3
Mus musculus [34] = assay: Gastric-ulcerogenic effect in Swiss albino mouse assessed as lesions at 50 mg/kg, po; format: functional, organism-based; design: dose 50 mg/kg
In short: (§6)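 Mice killed under deep ether anesthesia 3 h after the writhing test; the oral dose in 0.5% CMC was the one used in that test. Stomachs removed, opened along the great curvature and examined under a dissecting microscope for lesions or bleeding. Reported as ratio of ulceration; n = 6.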

Mus musculus [35] = assay: Antiinflammatory activity against carrageenan-induced paw edema in Swiss albino mouse assessed as swelling thickness at 100 mg/kg, po after 90 mins; format: functional; in short: as §3
Mus musculus [36] = assay: Antiinflammatory activity against carrageenan-induced paw edema in Swiss albino mouse assessed as swelling thickness at 200 mg/kg, po after 180 mins; format: functional; in short: as §3
Mus musculus [37] = assay: Inhibition of carrageenan-induced paw edema in Swiss albino mouse at 200 mg/kg, po after 270 mins relative to control; format: functional; settings: 4.5 h; in short: as §3
Mus musculus [38] = assay: Inhibition of p-benzoquinone-induced writhing in Swiss albino mouse at 100 mg/kg, po relative to control; format: functional; in short: as §2
Mus musculus [39] = assay: Inhibition of carrageenan-induced paw edema in Swiss albino mouse at 200 mg/kg, po after 360 mins relative to control; format: functional; settings: 6 h; in short: as §3
Mus musculus [40] = assay: Inhibition of carrageenan-induced paw edema in Swiss albino mouse at 25 mg/kg, po after 360 mins relative to control; format: functional; settings: 6 h; in short: as §3
Mus musculus [41] = assay: Antiinflammatory activity against carrageenan-induced paw edema in Swiss albino mouse assessed as swelling thickness at 25 mg/kg, po after 360 mins; format: functional; in short: as §3
Mus musculus [42] = assay: Inhibition of carrageenan-induced paw edema in Swiss albino mouse at 25 mg/kg, po after 90 mins relative to control; format: functional; settings: 1.5 h; in short: as §3
Mus musculus [43] = assay: Gastric-ulcerogenic effect in Swiss albino mouse assessed as lesions at 25 mg/kg, po; format: functional, organism-based; design: dose 25 mg/kg; in short: as §6
Mus musculus [44] = assay: Antiinflammatory activity against carrageenan-induced paw edema in Swiss albino mouse assessed as swelling thickness at 50 mg/kg, po after 360 mins; format: functional; in short: as §3
Mus musculus [45] = assay: Acute toxicity in Swiss albino mouse assessed as lethal effect at 100 mg/kg/day, po after 72 hrs; format: organism-based; design: route oral; settings: in vivo; in short: as §5

`CCSc1nc(-c2ccc(Cl)cc2)n[nH]1` showed an inhibition in vivo at 50 mg/kg (Mus musculus [1]) of 40.1%, an inhibition in vivo at 50 mg/kg (Mus musculus [2]) of 33.5% and an inhibition in vivo at 100 mg/kg (Mus musculus [3]) of 35.8%. The inhibition in vivo at 50 mg/kg (Mus musculus [4]) was 29.3%, the inhibition in vivo at 100 mg/kg (Mus musculus [5]) was 25.8% and the inhibition in vivo at 50 mg/kg (Mus musculus [6]) was 27.3%. The Activity (Mus musculus [7]) was 33.8, the Activity (Mus musculus [8]) was 40.7 10^-2mm and the Activity (Mus musculus [9]) was 45.8 10^-2mm. For the same compound, the Activity (Mus musculus [10]) was “Non-toxic”, the Activity (Mus musculus [11]) was 44.8 and the Activity (Mus musculus [12]) was 43.2 10^-2mm. The Activity (Mus musculus [13]) was 51.8 10^-2mm, the inhibition in vivo at 50 mg/kg (Mus musculus [14]) was 26.5% and the Activity (Mus musculus [15]) was 44.2 10^-2mm. The Activity (Mus musculus [16]) was 39.1 10^-2mm, the inhibition in vivo at 25 mg/kg (Mus musculus [17]) was 15.9% and the Activity (Mus musculus [18]) was “Non-toxic”. For the same compound, the Activity (Mus musculus [19]) was 34.2, the Activity (Mus musculus [20]) was 63.5 10^-2mm and the Activity (Mus musculus [21]) was 45.9 10^-2mm. The Activity (Mus musculus [22]) was 45.1, the inhibition in vivo at 25 mg/kg (Mus musculus [23]) was 12.3% and the inhibition in vivo at 25 mg/kg (Mus musculus [24]) was 16.9%. For the same compound, the inhibition in vivo at 100 mg/kg (Mus musculus [25]) was 23.4%, the Activity (Mus musculus [26]) was 63.5 10^-2mm and the inhibition in vivo at 100 mg/kg (Mus musculus [27]) was 30.8%. For the same compound, the Activity (Mus musculus [28]) was “Non-toxic”, the Activity (Mus musculus [29]) was 49.9 10^-2mm and the Activity (Mus musculus [30]) was 74.2 10^-2mm. For the same compound, the inhibition in vivo at 200 mg/kg (Mus musculus [31]) was 2.6%, the inhibition in vivo at 200 mg/kg (Mus musculus [32]) was 12.8% and the Activity (Mus musculus [33]) was 38.2 10^-2mm. The Activity (Mus musculus [34]) was “Active”, the Activity (Mus musculus [35]) was 34.3 10^-2mm and the Activity (Mus musculus [36]) was 59.9 10^-2mm. For the same compound, the inhibition in vivo at 200 mg/kg (Mus musculus [37]) was 2%, the inhibition in vivo at 100 mg/kg (Mus musculus [38]) was 28.5% and the inhibition in vivo at 200 mg/kg (Mus musculus [39]) was 3.4%. For the same compound, the inhibition in vivo at 25 mg/kg (Mus musculus [40]) was 17.1%, the Activity (Mus musculus [41]) was 59.7 10^-2mm and the inhibition in vivo at 25 mg/kg (Mus musculus [42]) was 13.7%. For the same compound, the Activity (Mus musculus [43]) was “Active”, the Activity (Mus musculus [44]) was 43.1 10^-2mm and the Activity (Mus musculus [45]) was “Non-toxic”.
